Test results taken from ChEMBL document CHEMBL3632558, “Synthesis, antimycobacterial and antibacterial activity of l-[(1R,2S)-2-fluorocyclopropyl]naphthyridone derivatives containing an oxime-functionalized pyrrolidine moiety” (2015).
Converted amounts (≈) assume the structure as drawn.

Key:
Type in all cases: functional
Enterococcus faecalis [1] = assay: Antibacterial activity against Enterococcus faecalis 14-2 after 18 to 24 hrs
Procedure, shortened: (§1)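 MIC by standard NCCLS reference procedure (M100-S11); lowest concentration of compound inhibiting visible bacterial growth after incubation at 35 °C for 18–24 h, read as complete inhibition of growth. Ciprofloxacin, levofloxacin and moxifloxacin run alongside as reference agents.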

Enterococcus faecium [2] = assay: Antibacterial activity against Enterococcus faecium 14-1 after 18 to 24 hrs; procedure, shortened: as §1
Enterococcus faecium [3] = assay: Antibacterial activity against Enterococcus faecium 14-2 after 18 to 24 hrs; procedure, shortened: as §1
Enterococcus faecium [4] = assay: Antibacterial activity against Enterococcus faecium 14-5 after 18 to 24 hrs; procedure, shortened: as §1
Enterococcus faecium [5] = assay: Antibacterial activity against Enterococcus faecium 14-6 after 18 to 24 hrs; procedure, shortened: as §1
Escherichia coli [6] = assay: Antibacterial activity against ESBL-positive Escherichia coli 14-1 after 18 to 24 hrs; procedure, shortened: as §1
Escherichia coli [7] = assay: Antibacterial activity against ESBL-positive Escherichia coli 14-2 after 18 to 24 hrs; procedure, shortened: as §1
Escherichia coli [8] = assay: Antibacterial activity against Escherichia coli 14-1 after 18 to 24 hrs; procedure, shortened: as §1
Escherichia coli [9] = assay: Antibacterial activity against Escherichia coli 14-2 after 18 to 24 hrs; procedure, shortened: as §1
Klebsiella pneumoniae [10] = assay: Antibacterial activity against ESBL-positive Klebsiella pneumoniae 14-17 after 18 to 24 hrs; procedure, shortened: as §1
Klebsiella pneumoniae [11] = assay: Antibacterial activity against ESBL-positive Klebsiella pneumoniae 14-19 after 18 to 24 hrs; procedure, shortened: as §1
Klebsiella pneumoniae [12] = assay: Antibacterial activity against Klebsiella pneumoniae 14-1 after 18 to 24 hrs; procedure, shortened: as §1
Klebsiella pneumoniae [13] = assay: Antibacterial activity against Klebsiella pneumoniae 14-2 after 18 to 24 hrs; procedure, shortened: as §1
Klebsiella pneumoniae [14] = assay: Antibacterial activity against Klebsiella pneumoniae 14-3 after 18 to 24 hrs; procedure, shortened: as §1
Klebsiella pneumoniae [15] = assay: Antibacterial activity against Klebsiella pneumoniae 14-4 after 18 to 24 hrs; procedure, shortened: as §1
Staphylococcus aureus [16] = assay: Antibacterial activity against Staphylococcus aureus CMCC 26003 after 18 to 24 hrs; procedure, shortened: as §1
Staphylococcus aureus [17] = assay: Antibacterial activity against methicillin-sensitive Staphylococcus aureus 14-1 after 18 to 24 hrs; procedure, shortened: as §1
Staphylococcus aureus [18] = assay: Antibacterial activity against methicillin-sensitive Staphylococcus aureus 14-2 after 18 to 24 hrs; procedure, shortened: as §1
Staphylococcus aureus [19] = assay: Antibacterial activity against methicillin-sensitive Staphylococcus aureus 14-3 after 18 to 24 hrs; procedure, shortened: as §1
Staphylococcus aureus [20] = assay: Antibacterial activity against methicillin-sensitive Staphylococcus aureus 14-4 after 18 to 24 hrs; procedure, shortened: as §1
Staphylococcus aureus [21] = assay: Antibacterial activity against methicillin-resistant Staphylococcus aureus 14-4 after 18 to 24 hrs
Staphylococcus aureus [22] = assay: Antibacterial activity against methicillin-resistant Staphylococcus aureus 14-5 after 18 to 24 hrs
[23] = test system: Staphylococcus epidermidis; assay: Antibacterial activity against methicillin-sensitive Staphylococcus epidermidis 14-2 after 18 to 24 hrs; procedure, shortened: as §1
[24] = test system: Staphylococcus epidermidis; assay: Antibacterial activity against methicillin-resistant Staphylococcus epidermidis 14-21 after 18 to 24 hrs
[25] = test system: Staphylococcus epidermidis; assay: Antibacterial activity against methicillin-resistant Staphylococcus epidermidis 14-22 after 18 to 24 hrs
[26] = test system: Staphylococcus epidermidis; assay: Antibacterial activity against methicillin-resistant Staphylococcus epidermidis 14-37 after 18 to 24 hrs
[27] = test system: Staphylococcus epidermidis; assay: Antibacterial activity against methicillin-resistant Staphylococcus epidermidis 14-39 after 18 to 24 hrs
Enterococcus faecalis [28] = assay: Antibacterial activity against Enterococcus faecalis 14-1 after 18 to 24 hrs; procedure, shortened: as §1
[29] = test system: Mycobacterium tuberculosis; assay: Antimycobacterial activity against Mycobacterium tuberculosis H37Rv ATCC 27294 by alamar blue assay
Procedure, shortened: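 Microplate Alamar Blue Assay; MIC is the lowest concentration giving ≥90% reduction in fluorescence relative to the mean of replicate bacterium-only controls. MDR strain 6133 is resistant to isoniazid and rifampicin.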

Escherichia coli [30] = assay: Antibacterial activity against Escherichia coli ATCC 25922 after 18 to 24 hrs; procedure, shortened: as §1
Klebsiella pneumoniae [31] = assay: Antibacterial activity against ESBL-positive Klebsiella pneumoniae 14-18 after 18 to 24 hrs; procedure, shortened: as §1
Pseudomonas aeruginosa [32] = assay: Antibacterial activity against Pseudomonas aeruginosa ATCC 27853 after 18 to 24 hrs; procedure, shortened: as §1
Pseudomonas aeruginosa [33] = assay: Antibacterial activity against Pseudomonas aeruginosa 14-9 after 18 to 24 hrs; procedure, shortened: as §1
Pseudomonas aeruginosa [34] = assay: Antibacterial activity against Pseudomonas aeruginosa 14-14 after 18 to 24 hrs; procedure, shortened: as §1
Pseudomonas aeruginosa [35] = assay: Antibacterial activity against Pseudomonas aeruginosa 14-15 after 18 to 24 hrs; procedure, shortened: as §1
Pseudomonas aeruginosa [36] = assay: Antibacterial activity against Pseudomonas aeruginosa 14-16 after 18 to 24 hrs; procedure, shortened: as §1
Pseudomonas aeruginosa [37] = assay: Antibacterial activity against Pseudomonas aeruginosa 14-19 after 18 to 24 hrs; procedure, shortened: as §1
Streptococcus pneumoniae = assay: Antibacterial activity against Streptococcus pneumoniae ATCC 19615 after 18 to 24 hrs; procedure, shortened: as §1

| Compound | MIC (Enterococcus faecalis [1]) [mg/L] | MIC (Enterococcus faecium [2]) [mg/L] | MIC (Enterococcus faecium [4]) [mg/L] | MIC (Enterococcus faecium [5]) [mg/L] | MIC (Klebsiella pneumoniae [10]) [mg/L] | MIC (Klebsiella pneumoniae [11]) [mg/L] | MIC (Klebsiella pneumoniae [12]) [mg/L] | MIC (Klebsiella pneumoniae [13]) [mg/L] | MIC (Klebsiella pneumoniae [14]) [mg/L] | MIC (Klebsiella pneumoniae [15]) [mg/L] | MIC (Staphylococcus aureus [16]) [mg/L] | MIC (Staphylococcus aureus [17]) [mg/L] | MIC (Staphylococcus aureus [18]) [mg/L] | MIC (Staphylococcus aureus [19]) [mg/L] | MIC (Staphylococcus aureus [20]) [mg/L] | MIC (Staphylococcus aureus [21]) [mg/L] | MIC (Staphylococcus aureus [22]) [mg/L] | MIC [23] [mg/L] | MIC [24] [mg/L] | MIC90 [29] [mg/L] | other results |
| --- | --- | --- | --- | --- | --- | --- | --- | --- | --- | --- | --- | --- | --- | --- | --- | --- | --- | --- | --- | --- | --- |
| C[C@H]1COc2c(N3CCN(C)CC3)c(F)cc3c(=O)c(C(=O)O)cn1c23.C[C@H]1COc2c(N3CCN(C)CC3)c(F)cc3c(=O)c(C(=O)O)cn1c23.O [LEVOFLOXACIN] | 1 | 16 | 64 | 64 | 4 | 64 | 16 | 8 | 16 | 8 | 0.125 | 8 | 0.25 | 0.125 | 0.5 | 64 | 8 | 128 | 64 | – | MIC (Enterococcus faecium [3]): 32 mg/L; MIC (Escherichia coli [6]): 2 mg/L; MIC (Escherichia coli [7]): 8 mg/L; MIC (Escherichia coli [8]): 4 mg/L; MIC (Escherichia coli [9]): 4 mg/L; MIC [25]: 32 mg/L; MIC [26]: 64 mg/L; MIC [27]: 64 mg/L; MIC (Enterococcus faecalis [28]): 128 mg/L |
| CO/N=C1\CN(c2nc3c(cc2F)c(=O)c(C(=O)O)cn3[C@@H]2C[C@@H]2F)CC1(C)CN (stereo not given in full) | 0.125 (≈ 0.297 µM) | 2 (≈ 4.75 µM) | 4 (≈ 9.49 µM) | 8 (≈ 19 µM) | 4 (≈ 9.49 µM) | 128 (≈ 304 µM) | 128 (≈ 304 µM) | > 128 | 128 (≈ 304 µM) | 64 (≈ 152 µM) | < 0.008 | 2 (≈ 4.75 µM) | 0.015 (≈ 0.0356 µM) | < 0.008 | 0.015 (≈ 0.0356 µM) | 8 (≈ 19 µM) | 4 (≈ 9.49 µM) | 16 (≈ 38 µM) | 2 (≈ 4.75 µM) | 0.372 (≈ 0.883 µM) | MIC (Enterococcus faecium [3]): 2 mg/L (≈ 4.75 µM); MIC (Escherichia coli [30]): 0.03 mg/L (≈ 0.0712 µM); MIC (Escherichia coli [6]): 4 mg/L (≈ 9.49 µM); MIC (Escherichia coli [7]): 64 mg/L (≈ 152 µM); MIC (Escherichia coli [8]): 32 mg/L (≈ 75.9 µM); MIC (Escherichia coli [9]): 32 mg/L (≈ 75.9 µM); MIC (Klebsiella pneumoniae [31]): 4 mg/L (≈ 9.49 µM); MIC (Pseudomonas aeruginosa [32]): 2 mg/L (≈ 4.75 µM); MIC (Pseudomonas aeruginosa [33]): 4 mg/L (≈ 9.49 µM); MIC (Pseudomonas aeruginosa [34]): 8 mg/L (≈ 19 µM); MIC (Pseudomonas aeruginosa [35]): 8 mg/L (≈ 19 µM); MIC (Pseudomonas aeruginosa [36]): 8 mg/L (≈ 19 µM); MIC (Pseudomonas aeruginosa [37]): 8 mg/L (≈ 19 µM); MIC [25]: 8 mg/L (≈ 19 µM); MIC [26]: 8 mg/L (≈ 19 µM); MIC [27]: 8 mg/L (≈ 19 µM); MIC (Streptococcus pneumoniae): 0.015 mg/L (≈ 0.0356 µM); MIC (Enterococcus faecalis [28]): 32 mg/L (≈ 75.9 µM) |
| NCC1CN(c2nc3c(cc2F)c(=O)c(C(=O)O)cn3[C@@H]2C[C@@H]2F)C/C1=N\OCc1ccccc1 (stereo not given in full) | – | – | – | – | – | – | – | – | – | – | – | – | – | – | – | – | – | – | – | 0.5 (≈ 1.03 µM) | – |
| NNC(=O)c1ccncc1 [ISONIAZID] | – | – | – | – | – | – | – | – | – | – | – | – | – | – | – | – | – | – | – | 0.049 (≈ 0.357 µM) | – |
| COc1c(N2C[C@@H]3CCCN[C@@H]3C2)c(F)cc2c(=O)c(C(=O)O)cn(C3CC3)c12 [MOXIFLOXACIN] | 0.5 (≈ 1.25 µM) | 8 (≈ 19.9 µM) | 8 (≈ 19.9 µM) | 8 (≈ 19.9 µM) | 8 (≈ 19.9 µM) | 64 (≈ 159 µM) | 8 (≈ 19.9 µM) | 16 (≈ 39.9 µM) | 32 (≈ 79.7 µM) | 16 (≈ 39.9 µM) | 0.06 (≈ 0.149 µM) | 4 (≈ 9.96 µM) | 0.06 (≈ 0.149 µM) | < 0.008 | < 0.008 | 16 (≈ 39.9 µM) | 8 (≈ 19.9 µM) | 32 (≈ 79.7 µM) | 32 (≈ 79.7 µM) | – | MIC (Klebsiella pneumoniae [31]): 1 mg/L (≈ 2.49 µM); MIC (Pseudomonas aeruginosa [32]): 2 mg/L (≈ 4.98 µM); MIC (Pseudomonas aeruginosa [33]): 4 mg/L (≈ 9.96 µM); MIC (Pseudomonas aeruginosa [34]): 16 mg/L (≈ 39.9 µM); MIC (Pseudomonas aeruginosa [35]): 16 mg/L (≈ 39.9 µM); MIC (Pseudomonas aeruginosa [36]): 8 mg/L (≈ 19.9 µM); MIC (Pseudomonas aeruginosa [37]): 1 mg/L (≈ 2.49 µM); MIC [25]: 8 mg/L (≈ 19.9 µM); MIC [26]: 8 mg/L (≈ 19.9 µM); MIC [27]: 8 mg/L (≈ 19.9 µM); MIC (Streptococcus pneumoniae): 0.015 mg/L (≈ 0.0374 µM); MIC (Enterococcus faecalis [28]): 32 mg/L (≈ 79.7 µM) |
| CO[C@H]1/C=C/O[C@@]2(C)Oc3c(C)c(O)c4c(O)c(c(/C=N/N5CCN(C)CC5)c(O)c4c3C2=O)NC(=O)/C(C)=C\C=C\[C@H](C)[C@H](O)[C@@H](C)[C@@H](O)[C@@H](C)[C@H](OC(C)=O)[C@@H]1C [RIFAMPIN] | – | – | – | – | – | – | – | – | – | – | – | – | – | – | – | – | – | – | – | 0.05 (≈ 0.0608 µM) | – |
